{"source": "ChEMBL document CHEMBL1275524", "about": "“Activities of antifungal agents against yeasts and filamentous fungi: assessment according to the methodology of the European Committee on Antimicrobial Susceptibility Testing” (2008)", "key": {"Aspergillus terreus": {"tested_on": "Aspergillus terreus", "assay": "Antifungal activity against Aspergillus terreus by EUCAST method", "assay_type": "functional", "conditions": "read-out: MEC"}, "Curvularia australiensis": {"tested_on": "Curvularia australiensis", "assay": "Antifungal activity against Bipolaris australiensis by EUCAST method", "assay_type": "functional", "conditions": "read-out: MEC", "how_it_was_run": "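Dematiaceous fungi were tested by the EUCAST spore-forming mold reference procedure: flat-bottom microdilution plates, RPMI 1640 plus 2% glucose, inoculum 2 × 105 to 5 × 10^5 CFU/ml. Endpoints were read visually at 24 and 48 h. Polyenes and azoles: 100% growth reduction vs drug-free control. CPF: minimum effective concentration. Run in duplicate and repeated twice.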"}, "Aspergillus fumigatus": {"tested_on": "Aspergillus fumigatus", "assay": "Antifungal activity against Aspergillus fumigatus", "assay_type": "functional"}, "[1]": {"tested_on": "Meyerozyma guilliermondii", "assay": "Antifungal activity against Candida guilliermondii", "assay_type": "functional", "how_it_was_run": "(§1)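 Broth microdilution in flat-bottom plates in RPMI 1640 with 2% glucose; inoculum 0.5 × 105 to 2.5 × 10^5 CFU/ml. MICs were read spectrophotometrically at 24 h. AMB endpoint: ≥90% growth reduction vs drug-free control well. Azole and CPF endpoint: 50% reduction in optical density. MFC was taken as the lowest concentration giving 99% killing.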"}, "Clavispora lusitaniae": {"tested_on": "Clavispora lusitaniae", "assay": "Antifungal activity against Candida lusitaniae", "assay_type": "functional", "how_it_was_run": "as §1"}, "Fusarium solani [2]": {"tested_on": "Fusarium solani", "assay": "Antifungal activity against Fusarium solani", "assay_type": "functional"}, "Fusarium oxysporum [3]": {"tested_on": "Fusarium oxysporum", "assay": "Antifungal activity against Fusarium oxysporum by EUCAST method", "assay_type": "functional", "conditions": "read-out: MEC"}, "Mucor hiemalis": {"tested_on": "Mucor hiemalis", "assay": "Antifungal activity against Mucor hiemalis by EUCAST method", "assay_type": "functional", "conditions": "read-out: MEC"}, "Saccharomyces cerevisiae": {"tested_on": "Saccharomyces cerevisiae", "assay": "Antifungal activity against Saccharomyces cerevisiae", "assay_type": "functional", "how_it_was_run": "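Broth microdilution following EUCAST for fermentative yeasts, in flat-bottom plates with RPMI 1640 plus 2% glucose. Inoculum was 0.5 × 10^5 to 2.5 × 10^5 CFU/ml. End points were read spectrophotometrically at 24 h: ≥90% growth reduction versus a drug-free control for amphotericin B, and 50% OD reduction for azoles and caspofungin. MFC was the lowest concentration giving 99% killing.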"}, "Candida tropicalis": {"tested_on": "Candida tropicalis", "assay": "Antifungal activity against Candida tropicalis by EUCAST method", "assay_type": "functional", "how_it_was_run": "as §1"}, "Fusarium solani [4]": {"tested_on": "Fusarium solani", "assay": "Antifungal activity against Fusarium solani by EUCAST method", "assay_type": "functional", "conditions": "read-out: MEC"}, "Mucor": {"tested_on": "Mucor", "assay": "Antifungal activity against Mucor species by EUCAST method", "assay_type": "functional", "conditions": "read-out: MEC"}, "Lichtheimia corymbifera [5]": {"tested_on": "Lichtheimia corymbifera", "assay": "Antifungal activity against Absidia corymbifera by EUCAST method", "assay_type": "functional", "conditions": "read-out: MEC"}, "Penicillium sp.": {"tested_on": "Penicillium sp.", "assay": "Antifungal activity against Penicillium species by EUCAST method", "assay_type": "functional", "conditions": "read-out: MEC"}, "Talaromyces marneffei [6]": {"tested_on": "Talaromyces marneffei", "assay": "Antifungal activity against Penicillium marneffei", "assay_type": "functional"}, "Rhizopus arrhizus": {"tested_on": "Rhizopus arrhizus", "assay": "Antifungal activity against Rhizopus oryzae", "assay_type": "functional", "how_it_was_run": "(§2)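 Broth microdilution following the EUCAST reference procedure for spore-forming moulds, in flat-bottom plates with RPMI 1640 plus 2% glucose. Inoculum was 2 × 10^5 to 5 × 10^5 CFU/ml. MICs were read visually at 24 and 48 h as 100% growth reduction versus a drug-free control for polyenes and azoles. MEC was used for caspofungin. Tests were run in duplicate and repeated twice.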"}, "[7]": {"tested_on": "Meyerozyma guilliermondii", "assay": "Antifungal activity against Candida guilliermondii by EUCAST method", "assay_type": "functional", "how_it_was_run": "as §1"}, "[8]": {"assay": "Antifungal activity against Rhizopus microsporus var. oligosporus", "assay_type": "functional", "how_it_was_run": "as §2"}, "Rhizopus": {"tested_on": "Rhizopus", "assay": "Antifungal activity against Rhizopus species", "assay_type": "functional", "how_it_was_run": "as §2"}, "Lichtheimia corymbifera [9]": {"tested_on": "Lichtheimia corymbifera", "assay": "Antifungal activity against Absidia corymbifera", "assay_type": "functional"}, "Talaromyces marneffei [10]": {"tested_on": "Talaromyces marneffei", "assay": "Antifungal activity against Penicillium marneffei by EUCAST method", "assay_type": "functional", "conditions": "read-out: MEC"}, "[11]": {"assay": "Antifungal activity against Cryptococcus neoformans var. neoformans", "assay_type": "functional", "conditions": "Cryptococcus deneoformans", "how_it_was_run": "(§3)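 EUCAST yeast microdilution, modified for nonfermentative yeasts: plates were sealed and agitated at 350 rpm and 30°C for 48 h.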"}, "Aspergillus flavus": {"tested_on": "Aspergillus flavus", "assay": "Antifungal activity against Aspergillus flavus by EUCAST method", "assay_type": "functional"}, "Fusarium oxysporum [12]": {"tested_on": "Fusarium oxysporum", "assay": "Antifungal activity against Fusarium oxysporum", "assay_type": "functional"}, "Absidia": {"tested_on": "Absidia", "assay": "Antifungal activity against Absidia species", "assay_type": "functional"}, "Candida parapsilosis": {"tested_on": "Candida parapsilosis", "assay": "Antifungal activity against Candida parapsilosis", "assay_type": "functional", "conditions": "Lodderomyces parapsilosis", "how_it_was_run": "as §1"}, "Lomentospora prolificans": {"tested_on": "Lomentospora prolificans", "assay": "Antifungal activity against Scedosporium prolificans", "assay_type": "functional", "how_it_was_run": "as §2"}, "Candida albicans": {"tested_on": "Candida albicans", "assay": "Antifungal activity against Candida albicans", "assay_type": "functional", "how_it_was_run": "as §1"}, "[13]": {"assay": "Antifungal activity against Cryptococcus neoformans var. neoformans by EUCAST method", "assay_type": "functional", "conditions": "Cryptococcus deneoformans", "how_it_was_run": "as §3"}, "Cryptococcus gattii": {"tested_on": "Cryptococcus gattii", "assay": "Antifungal activity against Cryptococcus neoformans var. gattii", "assay_type": "functional, Cryptococcus bacillisporus", "how_it_was_run": "as §3"}, "Aspergillus niger": {"tested_on": "Aspergillus niger", "assay": "Antifungal activity against Aspergillus niger", "assay_type": "functional"}, "Cunninghamella": {"tested_on": "Cunninghamella", "assay": "Antifungal activity against Cunninghamella species", "assay_type": "functional"}, "Sporothrix schenckii": {"tested_on": "Sporothrix schenckii", "assay": "Antifungal activity against Sporothrix schenckii by EUCAST method", "assay_type": "functional", "conditions": "read-out: MEC", "how_it_was_run": "as §2"}, "Geotrichum candidum": {"tested_on": "Geotrichum candidum", "assay": "Antifungal activity against Geotrichum candidum", "assay_type": "functional"}, "Scedosporium apiospermum": {"tested_on": "Scedosporium apiospermum", "assay": "Antifungal activity against Scedosporium apiospermum", "assay_type": "functional", "how_it_was_run": "as §2"}, "Nakaseomyces glabratus": {"tested_on": "Nakaseomyces glabratus", "assay": "Antifungal activity against Candida glabrata", "assay_type": "functional", "how_it_was_run": "as §1"}, "Pichia kudriavzevii": {"tested_on": "Pichia kudriavzevii", "assay": "Antifungal activity against Candida krusei by EUCAST method", "assay_type": "functional", "how_it_was_run": "as §1"}}, "data": [{"smiles": "CC[C@H](C)C[C@H](C)CCCCCCCCC(=O)N[C@H]1C[C@@H](O)[C@@H](NCCN)NC(=O)[C@@H]2[C@@H](O)CCN2C(=O)[C@H]([C@H](O)CCN)NC(=O)[C@H]([C@H](O)[C@@H](O)c2ccc(O)cc2)NC(=O)[C@@H]2C[C@@H](O)CN2C(=O)[C@H]([C@@H](C)O)NC1=O", "note": "[CASPOFUNGIN]", "values": [{"measurement": "minimal effective concentration", "setting": "Aspergillus terreus", "value": 0.125, "unit": "µg/mL"}, {"measurement": "minimal effective concentration", "setting": "Curvularia australiensis", "value": "> 8", "unit": "µg/mL"}, {"measurement": "MFC", "setting": "Aspergillus fumigatus", "value": "> 8", "unit": "µg/mL"}, {"measurement": "MFC", "setting": "[1]", "value": "> 2", "unit": "µg/mL"}, {"measurement": "MFC", "setting": "Clavispora lusitaniae", "value": 4, "unit": "µg/mL"}, {"measurement": "MFC", "setting": "Fusarium solani [2]", "value": "> 8", "unit": "µg/mL"}, {"measurement": "minimal effective concentration", "setting": "Fusarium oxysporum [3]", "value": "> 8", "unit": "µg/mL"}, {"measurement": "minimal effective concentration", "setting": "Mucor hiemalis", "value": "> 8", "unit": "µg/mL"}, {"measurement": "MFC", "setting": "Saccharomyces cerevisiae", "value": 4, "unit": "µg/mL"}, {"measurement": "MIC", "setting": "Candida tropicalis", "value": 0.34, "unit": "µg/mL"}, {"measurement": "minimal effective concentration", "setting": "Fusarium solani [4]", "value": "> 8", "unit": "µg/mL"}, {"measurement": "minimal effective concentration", "setting": "Mucor", "value": "> 8", "unit": "µg/mL"}, {"measurement": "minimal effective concentration", "setting": "Lichtheimia corymbifera [5]", "value": "> 8", "unit": "µg/mL"}, {"measurement": "minimal effective concentration", "setting": "Penicillium sp.", "value": "> 8", "unit": "µg/mL"}, {"measurement": "MFC", "setting": "Talaromyces marneffei [6]", "value": "> 8", "unit": "µg/mL"}, {"measurement": "MFC", "setting": "Rhizopus arrhizus", "value": "> 8", "unit": "µg/mL"}, {"measurement": "MIC", "setting": "[7]", "value": 0.68, "unit": "µg/mL"}, {"measurement": "MFC", "setting": "[8]", "value": "> 8", "unit": "µg/mL"}, {"measurement": "MFC", "setting": "Rhizopus", "value": "> 8", "unit": "µg/mL"}, {"measurement": "MFC", "setting": "Lichtheimia corymbifera [9]", "value": "> 8", "unit": "µg/mL"}, {"measurement": "minimal effective concentration", "setting": "Talaromyces marneffei [10]", "value": "> 8", "unit": "µg/mL"}, {"measurement": "MFC", "setting": "[11]", "value": "> 8", "unit": "µg/mL"}, {"measurement": "MIC", "setting": "Aspergillus flavus", "value": 0.28, "unit": "µg/mL"}, {"measurement": "minimal effective concentration", "setting": "Aspergillus flavus; read-out: MEC", "value": 0.25, "unit": "µg/mL"}, {"measurement": "MFC", "setting": "Fusarium oxysporum [12]", "value": "> 8", "unit": "µg/mL"}, {"measurement": "MFC", "setting": "Absidia", "value": "> 8", "unit": "µg/mL"}, {"measurement": "MFC", "setting": "Candida parapsilosis", "value": 0.25, "unit": "µg/mL"}, {"measurement": "MFC", "setting": "Lomentospora prolificans", "value": "> 8", "unit": "µg/mL"}, {"measurement": "MFC", "setting": "Candida albicans", "value": 0.15, "unit": "µg/mL"}, {"measurement": "MIC", "setting": "[13]", "value": 2.04, "unit": "µg/mL"}, {"measurement": "MFC", "setting": "Cryptococcus gattii", "value": "> 8", "unit": "µg/mL"}, {"measurement": "MFC", "setting": "Aspergillus niger", "value": "> 8", "unit": "µg/mL"}, {"measurement": "MFC", "setting": "Cunninghamella", "value": "> 8", "unit": "µg/mL"}, {"measurement": "minimal effective concentration", "setting": "Sporothrix schenckii", "value": "> 8", "unit": "µg/mL"}, {"measurement": "MFC", "setting": "Geotrichum candidum", "value": "> 8", "unit": "µg/mL"}, {"measurement": "MFC", "setting": "Scedosporium apiospermum", "value": "> 8", "unit": "µg/mL"}, {"measurement": "MFC", "setting": "Nakaseomyces glabratus", "value": 0.15, "unit": "µg/mL"}, {"measurement": "MIC", "setting": "Pichia kudriavzevii", "value": 0.58, "unit": "µg/mL"}]}]}
